Assay results collected from several papers.
Lines come from different studies, so protocols differ.
CDK18 with cyclin Y: Cyclin-dependent kinase 18, with cyclin Y (CDK18, Homo sapiens, UniProt Q07002)
CDK18: Cyclin-dependent kinase 18 (CDK18, Homo sapiens, UniProt Q07002)

Compound | target | observed | mode | technique | tested at | endpoint | value
COc1ccc2oc(-c3ccc4nc(N)oc4c3)c/c(=N\c3ccccc3NC(=O)CCN)c2c1 | CDK18 with cyclin Y | binding |  |  | 1 µM | remaining binding | 108%
C=CC(=O)N1CCC([C@@H]2CCNc3c(C(N)=O)c(-c4ccc(Oc5ccccc5)cc4)nn32)CC1 | CDK18 | enzyme activity | inhibitor |  | 1 µM | inhibition | 9%
Cc1ccc(NC(=O)c2ccnc(C(F)(F)F)c2)cc1-c1cc(OCCO)nc(N2CCOCC2)c1 | CDK18 | binding |  |  | 1 µM | remaining binding | 100%
C1=C/COCc2cc(ccc2OCCN2CCCC2)Nc2nccc(n2)-c2cccc(c2)COC/1 | CDK18 | binding |  |  | 0.1 µM | remaining binding | 92%
COc1ccc2[nH]c3c4[nH]c5ccc(OC)cc5c4c4c(c3c2c1)C(=O)NC4=O | CDK18 | binding |  |  | 1 µM | remaining binding | 80%
CC(C)S(=O)(=O)c1ccc2nccc(Nc3ccc4sc(C5CCCC5)nc4c3)c2c1 | CDK18 with cyclin Y | enzyme activity | inhibitor |  | 1 µM | activity vs control | 104%
CCCCC(=O)Nc1ccc(-c2ccc3ncn(CCC)c(=O)c3c2)cn1 | CDK18 | binding |  | competition with immobilised ligand | 0.5 µM | remaining binding | 100%
C=CC(=O)N1CCC[C@@H](n2nc(-c3ccc(Oc4ccccc4)cc3)c3c(N)ncnc32)C1 | CDK18 | enzyme activity | inhibitor |  | 1 µM | inhibition | 3%
